# High-throughput results: PubChem, several laboratories
# STAT1 blocker: inhibitors of IFN-gamma induced STAT1 signaling | 200,000 tested, 0.35% active | inhibition, % at 5.5 µM | NIH 3T3 STAT1-luciferase reporter, luminescence;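 active = inhibition above a set limit, the mean inhibition across all tested compounds plus 3 SD, cut at about 34% in these data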;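 note: 0% = IFN-gamma with DMSO and 100% = IFN-gamma with 300 µM nifuroxazide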
# STAT1 activator: increases IFN-gamma driven STAT1 reporter signal | NIH 3T3 STAT1-luciferase reporter, luminescence; 100% = IFN-gamma alone, no compound | activation (% of control), % at 5.5 µM | 200,000 tested, 2.6% active | AID 932;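 active = activation above the screen-wide mean activation plus 3 SD, cut at about 130% in these data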;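 note: raw ratio to IFN-gamma control signal so 100% means no change and 0% no light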
# APP 5'UTR act: activates APP 5'UTR luciferase reporter. 190,000 tested, 1% active. SH-SY5Y APP 5'UTR luciferase reporter, luminescence; zero percent = DMSO vehicle wells. AID 1276. activation, % at 2 µM;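 active = activation above a set limit, based on mean plus 3 SD of controls, cut at about 140% in these data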
# STAT3 inh-1: STAT3 signaling inhibition | inhibition, % at 5.5 µM | AID 862 | U3A cells, IL-6 STAT3-luciferase reporter, luminescence; host cell line lacks STAT1 | 190,000 tested, 0.89% active;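 active = inhibition above the mean inhibition across all screened compounds plus 3 SD, cut at about 44% in these data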;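 note: 0% = DMSO only wells and 100% = 100 µM nifuroxazide control wells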
# STAT3 act: STAT3 signaling activation; activation (% of control), % at 5.6 µM; AID 871; U3A cells, IL-6 STAT3-luciferase reporter, luminescence; 100% = signal with IL-6 EC80 alone; 190,000 tested, 0.91% active;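 active = activation above the screen-wide mean of compound activation plus 3 SD, cut at about 130% in these data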;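 note: 0% = background luminescence of wells with medium and substrate only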
#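 Material: STAT3-luciferase reporter U3A cells; Probe or stimulus: IL-6 (33 ng/mL); Incubation: compound pre-incubation 1 h before IL-6, then 6 h stimulation at 37 °C; Technique: luminescence from STAT3-driven luciferase reporter; Evaluation: % activation versus median of IL-6-stimulated wells; Controls: IL-6-only high control.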
# NF-kB expr up: raises NF-kB expression in human neuronal cells | NF-kB reporter expression; hits give high values | fold change at 12.5 µM | 190,000 tested, 1.6% active | AID 1239; in the data active = fold change above about 3.3
# STAT3 inh-2: confirmation of STAT3 signaling inhibitors; shares compounds with STAT3 inh-1; 1,200 tested, 45% active; AID 1265; U3A cells, IL-6 STAT3 luciferase reporter, luminescence; cell line lacks STAT1; inhibition, % at 5.7 µM;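 active = inhibition above the hit cutoff computed for the primary STAT3 screen, cut at about 44% in these data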;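 note: 0% = IL-6 plus DMSO and 100% = IL-6 plus nifuroxazide control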
# NFkB inh STAT3ct: inhibits NF-kappaB, counter-screen to STAT3 inhibitors | shares compounds with STAT3 inh-1 | HEK293T NF-kB luciferase reporter, TNF-alpha induced | inhibition, % at 5.7 µM | 1,200 tested, 36% active | AID 1308;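 active = inhibition above the mean of solvent-only control wells plus 3 SD, cutoff set per campaign, cut at about 13% in these data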;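 note: 0% = TNF-alpha with DMSO and 100% = TNF-alpha with MG high control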
# STAT1 inh 2: inhibits STAT1, counter-screen to STAT3 inhibitors. inhibition, % at 5.7 µM. NIH 3T3 STAT1-luciferase reporter, IFN-gamma induced, luminescence. shares compounds with STAT3 inh-1. 1,200 tested, 27% active;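 active = inhibition above the mean plus 3 SD of solvent-only control wells, limit set per screening run, cut at about 16% in these data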;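 note: 0% = DMSO with IFN-gamma and 100% = nifuroxazide control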
# The depositor's hits bear a star; . = no result shown. Compounds with a hit are over-represented: about 4.9% of the library has one in this group of screens.
SMILES,STAT1 blocker,STAT1 activator,APP 5'UTR act,STAT3 inh-1,STAT3 act,NF-kB expr up,STAT3 inh-2,NFkB inh STAT3ct,STAT1 inh 2
Cc1ccc(-c2cc(C(=O)N3CCCC3)no2)cc1,29.1,73.0,208.1*,75.8*,39.0,3.79*,48.0*,16.1*,-38.9
CCCOc1ccc(CSc2nc3ccccc3[nH]2)cc1,8.6,92.1,124.8,59.1*,50.0,3.45*,47.9*,-1.3,-16.2
COc1cccc(CC(=O)n2nc(N)c3cc4ccc(OC)cc4nc32)c1,1.4,98.8,-12.7,45.8*,67.7,1.24,36.5,-14.3,8.1
CCCCCc1nc2sc3c(c2c(=O)n1NC(=O)c1ccc([N+](=O)[O-])cc1)CC(C)(C)OC3,-0.6,100.5,-1.1,0.9,102.4,0.85,.,.,.
Cc1cccc(Cn2c(NCCO)nc3c2c(=O)n(C)c(=O)n3C)c1,18.6,83.0,8.6,52.0*,59.9,0.87,34.7,9.6,19.6*
CCC(C)C(NC(N)=O)C(=O)Nc1ccc(C(=O)OC)cc1 (stereo unspecified),5.9,93.2,4.2,17.2,90.8,1.11,.,.,.
CCc1ccc2nc(NC(=O)Cn3cnc4ccccc4c3=O)sc2c1,-12.9,112.7,15.3,-2.2,104.0,1.69,.,.,.
Cc1noc(C)c1CSCC(=O)N1CCN(c2ccc(F)cc2)CC1,27.2,75.2,13.0,45.8*,67.0,1.1,30.8,2.6,4.3
CCOc1ccc(C(=O)Nc2ccc(NC(=O)c3ccco3)c(Cl)c2)cc1Cl,4.8,94.2,-22.8,24.1,80.0,1.38,.,.,.
CCOCCCNC(=O)c1ccc2c(c1)OCO2,-2.3,102.1,14.1,-4.8,105.5,1.71,.,.,.
Clc1ccc(-c2nnc(NC3=NCCCCC3)o2)cc1,25.7,76.7,151.7*,79.9*,31.7,1.68,47.7*,19.2*,-47.8
Cc1ccc(C(=O)Nc2cccc(C(=O)O)c2)cc1S(=O)(=O)N1CCCCC1,21.9,80.6,103.5,54.9*,57.7,1.84,12.6,14.5*,18.0*
CCOc1ccc(C(=O)Nc2cccc(C)n2)cc1,-12.5,112.3,143.7*,57.0*,55.6,4.57*,17.5,-12.1,-71.3
Cc1occc1C(=O)NNC(=O)c1ccccc1Br,-10.1,108.9,12.2,-5.5,108.2,1.45,.,.,.
CC(C)(C)OC(=O)N1CCC2(CC1)C(C#N)=C(N)OC1=C2C(=O)CCC1,-2.0,101.1,-6.3,13.1,98.5,1.03,.,.,.
CCC(C)(C(=O)NC1CCCC1)N(C(=O)CC1NC(=O)NC1=O)c1c(C)n(C)n(-c2ccccc2)c1=O (stereo unspecified),-3.7,102.7,5.1,6.6,105.0,1.27,.,.,.
Cc1csc(N/N=C/c2ccccn2)n1,27.7,74.1,127.0,53.1*,58.6,1.51,20.5,9.6,-42.2
CC(=O)/C(N=Nc1ccc2c(c1)OCCO2)=C(\C)O,18.8,82.2,16.1,67.6*,44.3,2.04,-6.1,-9.7,-92.0
Cc1ccnc(Nc2nc3ccccc3o2)n1,13.5,85.1,140.1*,43.4*,64.1,1.53,16.9,-17.8,-60.2
O=C(Nc1ccc(Br)cc1)c1cnccn1,-15.2,113.8,23.0,19.4,89.8,2.01,.,.,.
CC(C)Oc1ccc(C(=O)Nc2nnc(SCC(=O)N3CCOCC3)s2)cc1,20.5,81.2,88.0,70.2*,40.3,1.1,74.2*,56.9*,49.9*
CC(=O)c1cn(CC(=O)Nc2ccc(C)cc2C)c2ccccc12,25.7,73.4,-13.5,62.2*,50.6,1.02,61.1*,12.2,21.7*
CCC(=O)Nc1cccc(NC(=S)NC(=O)c2ccc(Cl)cc2Cl)c1,-25.2,122.4,19.5,-5.2,103.4,1.26,.,.,.
COc1ccccc1OCC(=O)Nc1ccc(-c2nnc(-c3ccco3)o2)cc1,-20.8,120.2,25.5,-4.2,105.6,1.2,.,.,.
CCOC(=O)c1cnn(-c2ccccc2)c1N,1.0,99.0,12.7,5.3,95.7,1.92,.,.,.
SMILES,STAT1 blocker,STAT1 activator,APP 5'UTR act,STAT3 inh-1,STAT3 act,NF-kB expr up,STAT3 inh-2,NFkB inh STAT3ct,STAT1 inh 2
CCCC(=Nc1ccccc1OC)C1=C(O)CC(c2ccccc2)CC1=O (stereo unspecified),14.0,87.6,-3.1,4.3,100.3,1.23,.,.,.
COc1ccc([N+](=O)[O-])cc1NC(=O)CCSCCc1ccccn1,4.8,94.8,2.0,1.9,109.2,1.04,.,.,.
COc1cc(NC(=O)c2cccs2)c(C(=O)OCC(=O)c2cc(C)n(-c3ccc(F)cc3)c2C)cc1OC,-1.1,101.0,16.7,1.0,99.1,0.99,.,.,.
O=C(CSc1nnc(-c2c[nH]c3ccccc23)o1)N1c2ccccc2CCc2ccccc21,1.3,98.8,1.5,48.6*,63.2,0.48,29.4,1.3,1.9
O=C(NC1CCCC1)C(c1ccncc1)N(C(=O)c1csnn1)C1CCCC1 (stereo unspecified),-7.1,104.6,-0.3,7.5,99.6,1.08,.,.,.
Cc1cccc(N)c1-c1c(C)cccc1N,7.8,93.2,14.9,5.5,97.2,1.07,.,.,.
COc1ccc(C(=O)c2ccc(CC(=O)O)s2)cc1,20.8,79.5,-10.0,22.6,86.0,0.95,.,.,.
O=c1c2c3c(sc2ncn1/N=C/c1ccncc1)CCCC3,-18.6,115.7,5.7,16.1,88.5,1.5,.,.,.
Cc1cc(NC(=O)c2noc3c2CCc2ccccc2-3)no1,.,.,.,.,.,1.66,.,.,.
CC1(C)Cc2ccccc2C(Nn2cnnc2)=N1,3.7,96.6,-6.7,9.8,94.8,0.98,.,.,.
C=CCN(CC=C)S(=O)(=O)c1ccc2nc(NC(=O)C3CCCO3)sc2c1 (stereo unspecified),3.5,96.9,-5.0,-2.4,99.9,0.85,.,.,.
CCCCOc1ccc(C(=O)Nc2ccncc2)cc1,17.8,83.7,19.1,78.6*,36.1,1.04,78.9*,3.9,13.5
CCNC(=S)NNC(=O)c1cc(-c2ccc(OC)cc2)nc2ccccc12,20.9,81.5,103.3,74.5*,36.9,4.12*,43.2,28.0*,14.4
CC(C)c1cc(C(N)=O)c(NC(=O)c2cccc(COc3ccc(Cl)cc3)c2)s1,34.4*,68.3,80.2,62.6*,48.2,3.01,32.3,7.7,11.3
CCC(=O)N1CCN(c2ccc(NC(=O)c3cc4ccccc4o3)cc2Cl)CC1,8.1,92.5,-14.3,49.0*,61.1,0.35,34.3,-3.0,-13.6
